The list is not random: actives were taken first. Their share in the collection is about 1.8%.
NSD2 HMT inh – inhibitors of human histone methyltransferase NSD2 | O96028 | NSD2 peptide methylation, AlphaScreen, 120 min | inhibition, % at 12.5 µM | 0.54% of 310,000 active; in the data active means inhibition above about 50%
TDP2 inh – blocks human TDP2 phosphodiesterase activity. O95551. recombinant TDP2, T5PNP hydrolysis, p-nitrophenol absorbance 415 nm. inhibition, % at 12.8 µM. 0.34% of 370,000 active. AID 720702;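 active means inhibition above the mean of all tested compounds plus 3 SD, set per campaign, cut at about 25% in these data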;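 further: 0% = DMSO with enzyme and 100% = buffer with substrate but no TDP2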
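Assay system: recombinant human TDP2 / Reagent: T5PNP substrate at 5 mM, a TopII-DNA adduct mimic / Measured by: epi absorbance from released p-nitrophenol / Evaluation: % inhibition relative to enzyme-containing and enzyme-free wells / Control set: enzyme-free and DMSO wells / Replicates: each compound tested once, singlicate / Schedule: enzyme reaction with compound for 2 h at 37 °C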
MBD2 inh – MBD2-methylated oligo binding inhibition; Q9UBB5; TR-FRET, MBD2 binding to methylated oligonucleotide; inhibition, % at 4.4 µM; 0.31% of 370,000 active; in the data active means inhibition above about 13%
Casp6 inh – inhibitors of human caspase-6 | P55212 | purified caspase-6, Z-VEID-R110 cleavage fluorescence | inhibition, % at 12.5 µM | 0.53% of 350,000 active | AID 686996;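 active means mean inhibition across replicates at least about 35%, with every replicate also reaching that limit, limit read from the data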;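 further: 0% = median of neutral control wells and 100% = no fluorescence left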
LEDGF integ inh – blocks HIV-1 LEDGF/p75-dependent DNA integration; inhibition, % at 3.7 µM; 0.64% of 370,000 active; TR-FRET IN-LEDGF/p75 DNA integration, Eu/Cy5;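 active means inhibition above the screen-wide mean plus 3 SD, cut at about 13% in these data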;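 further: signal is the Cy5 over europium emission ratio at 671 and 618 nm; 0% = plate median of compound wells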
UHRF1 binding – human UHRF1 methylated DNA binding inhibitors | UHRF1 binding to methylated oligo, TR-FRET | 0.75% of 370,000 active | Q96T88 | inhibition, % at 4.4 µM; in the data active means inhibition above about 21%;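 further: UHRF1 SRA domain binding a hemimethylated CpG hairpin DNA probe; 0% = median of test compound wells and 100% = reference inhibitor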
Target sequence (Q96T88 whole entry, looked up, the tested form may be a part): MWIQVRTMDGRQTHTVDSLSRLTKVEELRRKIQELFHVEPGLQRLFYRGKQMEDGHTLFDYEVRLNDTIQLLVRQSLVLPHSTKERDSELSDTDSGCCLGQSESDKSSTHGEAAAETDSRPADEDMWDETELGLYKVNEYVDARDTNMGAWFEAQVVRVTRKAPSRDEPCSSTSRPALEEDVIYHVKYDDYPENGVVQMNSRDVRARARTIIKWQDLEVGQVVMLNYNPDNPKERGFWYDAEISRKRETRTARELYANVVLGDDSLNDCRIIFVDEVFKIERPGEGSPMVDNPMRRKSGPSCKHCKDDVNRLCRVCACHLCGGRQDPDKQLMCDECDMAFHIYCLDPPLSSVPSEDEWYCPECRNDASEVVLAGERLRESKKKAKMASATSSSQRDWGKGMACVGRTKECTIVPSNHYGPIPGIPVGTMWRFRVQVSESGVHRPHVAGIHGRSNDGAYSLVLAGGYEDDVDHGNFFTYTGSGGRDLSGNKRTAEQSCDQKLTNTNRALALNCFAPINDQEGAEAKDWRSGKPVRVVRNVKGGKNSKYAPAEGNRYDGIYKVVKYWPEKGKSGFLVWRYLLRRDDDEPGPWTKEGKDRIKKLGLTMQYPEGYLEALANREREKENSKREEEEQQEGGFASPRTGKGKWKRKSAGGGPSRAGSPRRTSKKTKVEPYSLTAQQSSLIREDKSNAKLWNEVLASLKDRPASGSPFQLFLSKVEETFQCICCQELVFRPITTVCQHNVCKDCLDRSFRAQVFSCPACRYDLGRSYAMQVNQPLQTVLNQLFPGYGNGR
IN multimer act – activates HIV-1 integrase multimerization in LEDGF counter-screen | TR-FRET HIV-1 integrase multimerization, biochemical | shares compounds with LEDGF integ inh | activation, % at 7.7 µM | AID 1053131 | 17% of 2,000 active; in the data active means activation above about 8.9%
TR-FRET interf – counter-screen for LEDGF/p75 integration inhibitors: TR-FRET optical interference; shares compounds with LEDGF integ inh; TR-FRET optical interference counterscreen, HIV-1 IN multimerization; inhibition, % at 7.7 µM; 2,000 tested, under 10 active;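 active means inhibition above the mean over all tested compounds plus 3 SD, which no compound reached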;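 further: 0% = integrase with antibodies and DMSO and 100% = antibodies without integrase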
LEDGF integ conf – confirmation of HIV-1 LEDGF/p75-dependent integration inhibitors; shares compounds with LEDGF integ inh; TR-FRET LEDGF/p75-dependent HIV-1 integration, biochemical; inhibition, % at 3.7 µM; 36% of 2,000 active; AID 1053136; in the data active means inhibition above about 14%
Numbers without * were called inactive; x = no result given.

SMILES	NSD2 HMT inh	TDP2 inh	MBD2 inh	Casp6 inh	LEDGF integ inh	UHRF1 binding	IN multimer act	TR-FRET interf	LEDGF integ conf
O=C(C[C@@H]1CC[C@@H]2[C@H](COC[C@H](O)CN2S(=O)(=O)c2cccc(Cl)c2)O1)NC1Cc2ccccc2C1	x	x	x	0	x	x	x	x	x
O=C(CCCOc1ccc(Cl)cc1Cl)NCCCn1ccnc1	-2	-3	1	-5	27*	1	0	-1	2
CCc1ccc2cc(C)cc(C)c2n1	x	4	1	-1	3	-2	x	x	x
NC(=O)N/N=C/c1ccc(N2CCOCC2)s1	3	-6	-1	2	-2	-7	x	x	x
Cc1cccnc1NC(=O)C1CCCN1S(=O)(=O)c1ccc(Cl)cc1 (stereo not drawn)	0	11	3	5	2	1	x	x	x
Cc1oc(C)c2c(=O)ccc3c(c12)OC(N)=C(C#N)C3c1ccccc1 (stereo not drawn)	-1	-17	-1	x	15*	6	-2	7	8
CCCCc1c(O)nc(SCC(=O)NCC2CCCO2)[nH]c1=O (stereo not drawn)	-1	-4	0	x	-2	-2	x	x	x
Cc1ccccc1OCC(=O)OCC(=O)Nc1cc(C(F)(F)F)ccc1N1CCOCC1	-3	2	-9	1	17*	-1	-1	3	-6
CCOC(=O)c1[nH]c(C)c(C(=O)OCC(=O)NCc2ccc(OC)cc2)c1C	4	-7	1	-3	-1	9	x	x	x
C[C@H]1CN([C@@H](C)CO)C(=O)c2cc(NS(=O)(=O)c3ccccc3)ccc2O[C@H]1CN(C)S(C)(=O)=O	x	x	x	-1	x	x	x	x	x
O=C(NCc1ccco1)c1ccc(CS(=O)(=O)c2ccc(Cl)cc2)o1	-1	x	x	x	x	x	x	x	x
CC(=O)N1CCc2cc3nc(C)cc(C)c3cc21	x	1	2	x	52*	2	1	-3	-5
O=S(=O)(N[C@H]1CC[C@@H](CCn2cc(-c3ccc(F)cc3)nn2)O[C@H]1CO)c1ccccc1F	x	x	x	-3	x	x	x	x	x
O=C(Nc1nc(-c2ccco2)c(-c2ccco2)s1)C1CC(=O)N(c2ccc3c(c2)OCCO3)C1 (stereo not drawn)	9	0	9	x	19*	9	13*	-64	42*
CC(C(=O)NC1C=CS(=O)(=O)C1)N1C(=O)/C(=C\c2ccccc2)SC1=S (stereo not drawn)	4	8	-1	x	-1	-12	x	x	x
Cc1cc(C)c(C(=O)N2CCCC(Nc3ccc(F)cc3)C2)o1 (stereo not drawn)	4	5	3	2	-1	1	x	x	x
Oc1ccc(/C=N/N(c2ccccc2)c2ccccc2)c(O)c1O	14	1	0	25	26*	-3	-1	6	16*
CCCCCCCCCCCCN1CCSCCS1(=O)=O	x	-13	1	3	22*	2	0	0	4
COc1ccc(S(=O)(=O)N(CC(=O)Nc2ccc(S(=O)(=O)N3CCOCC3)cc2)c2ccccc2)cc1	1	2	3	x	20*	-2	1	-2	1
CCOc1ccc(S(=O)(=O)NCCC(=O)N2CCN(c3ncccn3)CC2)cc1	1	-2	3	1	77*	-2	1	-7	3
Cc1ccc(C)c(N=Cc2cc3c(cc2[N+](=O)[O-])OCO3)c1	2	10	9	-3	40*	38*	0	-2	4
c1cc2c(cc1CNc1ccc(N3CCOCC3)cc1)OCO2	x	16	0	-1	16*	-3	5	-24	-16
Cc1c(Cl)cnc(NC(=O)COC(=O)C(NC(=O)c2ccco2)C(C)C)c1Cl (stereo not drawn)	-1	-12	-1	x	2	1	x	x	x
COCCCN1C(=O)C(=O)/C(=C(/O)c2ccccc2)C1c1ccc2c(c1)OCO2 (stereo not drawn)	1	-8	0	x	30*	-6	-1	4	3

High-throughput results deposited in PubChem BioAssay by several laboratories.
